In the library only some 4.8% were active in any assay of this set; here they are far more common.
pPAFAH inh: inhibitors of human plasma PAF acetylhydrolase (pPAFAH) | inhibition, % at 3.39 µM | 330,000 compounds, 1.5% hits | recombinant pPAFAH, FP-rhodamine probe fluorescence polarization | AID 463082;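 active means inhibition above the mean inhibition across the screen plus 3 SD, cut at about 25% in these data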;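 further: inhibitors block binding of the rhodamine activity-based probe so polarization drops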
PAFAH1B2 inh: inhibitors of human PAFAH1B2; P68402; recombinant PAFAH1B2, FP-rhodamine activity probe, fluorescence polarization; inhibition, % at 3.39 µM; 340,000 compounds, 1.2% hits; AID 492953;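 active means inhibition above the mean of all tested compounds plus 3 SD, cut at about 24% in these data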
Target sequence (P68402 whole entry, looked up): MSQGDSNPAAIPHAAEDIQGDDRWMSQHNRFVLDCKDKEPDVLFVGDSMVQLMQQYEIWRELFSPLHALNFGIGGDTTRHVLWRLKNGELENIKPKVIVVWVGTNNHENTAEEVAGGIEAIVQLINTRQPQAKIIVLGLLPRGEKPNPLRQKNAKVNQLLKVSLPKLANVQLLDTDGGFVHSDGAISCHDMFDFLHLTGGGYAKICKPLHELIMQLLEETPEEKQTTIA
PAFAH1B3 FP inh: blocks human PAF acetylhydrolase 1B catalytic subunit 3; Q15102; recombinant PAFAH1B3, FP-rhodamine probe, fluorescence polarization; inhibition, % at 3.39 µM; 340,000 compounds, 0.28% hits;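 active means inhibition above the screen-wide average of all tested compounds plus 3 SD, cut at about 25% in these data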
PAFAH2 inh: inhibitors of human PAFAH2 | recombinant PAFAH2, FP-rhodamine activity probe, fluorescence polarization | inhibition, % at 3.39 µM | 340,000 compounds, 0.99% hits;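 active means inhibition above the mean over all tested compounds plus 3 SD, cut at about 30% in these data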;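 further: inhibitors block probe labeling of enzyme so polarization drops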
UCH37 DUB inh: inhibitors of human deubiquitinating enzyme UCH37; Q9Y5K5; purified proteasome/UCH37, Ub-AMC cleavage fluorescence; inhibition, % (concentration not given with the values); 330,000 compounds, 0.33% hits; AID 588478;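 active means mean inhibition over replicate wells above about 20%, limit read from the data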
Target sequence (Q9Y5K5 whole entry, looked up): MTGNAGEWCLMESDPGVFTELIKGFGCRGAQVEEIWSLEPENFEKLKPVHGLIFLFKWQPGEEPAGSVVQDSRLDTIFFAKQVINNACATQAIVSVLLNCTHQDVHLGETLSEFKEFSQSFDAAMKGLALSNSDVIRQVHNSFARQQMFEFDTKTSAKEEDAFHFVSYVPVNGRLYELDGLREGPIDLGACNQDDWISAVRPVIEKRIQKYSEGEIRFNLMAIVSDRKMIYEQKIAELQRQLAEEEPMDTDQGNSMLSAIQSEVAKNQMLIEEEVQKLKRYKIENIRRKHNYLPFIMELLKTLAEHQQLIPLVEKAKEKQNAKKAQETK
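Schedule: 30 min plus 25 min, room temperature / Material: human UCH37 within purified proteasomes / Technique: AMC fluorescence intensity at 355/460 nm / Buffer or medium: pH 7.4 Tris-HCl (50 mM) with ovalbumin, ATP-MgCl2, DTT / Controls: wells without proteasome as full block, compound-free enzyme plus substrate as uninhibited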
GRIN3A LBD mod: NR3A (human) ligand-binding domain modulation | NR3A LBD differential scanning fluorimetry, Tm shift; 0% = protein alone, 100% = glycine-bound protein | 340,000 compounds, 2.5% hits | Tm shift relative to glycine control, % at 25 µM;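 active means melting temperature shift of at least 10% of the positive control shift, at one fixed dose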
pPAFAH confirm: confirmation of human plasma PAF acetylhydrolase (pPAFAH) inhibitors | shares compounds with pPAFAH inh | recombinant pPAFAH, FP-Rh probe fluorescence polarization | inhibition, % at 3.39 µM | 2,300 compounds, 72% hits;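 active means mean inhibition of the triplicate above the hit cutoff set for the earlier primary screen, cut at about 25% in these data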
Numbers stand for hits; n = inactive; x = no result shown.

SMILES	pPAFAH inh	PAFAH1B2 inh	PAFAH1B3 FP inh	PAFAH2 inh	UCH37 DUB inh	GRIN3A LBD mod	pPAFAH confirm
CS/C(N)=N/N=Cc1cc(C)ccc1O	x	x	x	x	n	x	x
Cc1ccc2c(nc3sc(=Cc4cccs4)c(=O)n32)c1C	x	x	x	x	n	x	x
Nc1ccc(C(=O)N/N=C\c2cc(N=Nc3cccc4ccccc34)ccc2O)cc1	77	n	n	n	x	n	53
N#CC(=C(O)COC(=O)CCc1ccc(S(=O)(=O)N2CCOCC2)cc1)c1nc2ccccc2[nH]1	x	x	x	x	n	x	x
O=C(Cn1nnc2ccccc21)NN=Cc1cccs1	x	x	x	x	n	x	x
CN(C)C=NC(=S)Nc1ccccc1Cl	x	x	x	x	n	x	x
Cc1cc(C(=O)NN=C2CC(=O)CC(C)(C)C2)n[nH]1	x	x	x	x	n	x	x
C/C(=N\NC(=O)c1ccc(-c2ccccc2)cc1)C1C(=O)c2ccccc2C1=O	52.7	28.6	n	n	x	n	66.6
COc1ccc(NC(=O)ON=Cc2ccc(N(C)C)cc2)cc1	x	x	x	x	n	x	x
O=C1CSC(=S)N1/N=C/c1ccc(O)c(O)c1O	67	n	n	36	x	n	64
Cc1cc(C)c(C#N)c(SCc2ccccc2)n1	n	n	n	n	n	n	x
O=C(NNC(=O)C12CC3CC(CC(C3)C1)C2)c1cnccn1	n	n	n	n	n	n	x
COc1ccc(NC(=O)CSc2sc3c(O)cc(=O)[nH]c3c2C#N)c(OC)c1	36.2	n	n	n	n	n	n
O=C(Nc1ccc(F)c(Cl)c1)c1ccc2c(c1)OCO2	n	n	n	n	n	n	x
O=C1C=C(O)c2c(O)cc(O)c(O)c2C1=O	85	n	40	45	n	n	52
O=C(O)c1cccc(Nc2nc(-c3ccc([N+](=O)[O-])cc3)nc3ccccc23)c1	x	n	n	n	n	n	x
CCOC(=O)c1ccc(NC(=NS(=O)(=O)c2ccccc2C)c2ccccc2)cc1	x	x	x	x	n	x	x
CCCCCCCC/C=C\CCCCCCCC(=O)NCCc1ccc(O)c(O)c1	70	n	n	n	n	n	62
O=C(Nc1ccccc1)c1ccc2nc(-c3ccco3)c(-c3ccco3)nc2c1	66	n	n	n	n	n	n
O=C1c2cccc3cccc(c23)C(=O)N1OS(=O)(=O)c1ccccc1	n	n	n	n	n	n	x
CCN1C(=O)C2C(c3ccccc3F)NC(Cc3ccc(O)cc3)(C(=O)OC)C2C1=O (centres undefined)	48	n	n	n	n	n	n
CC(=O)Nc1c(C(=O)c2ccc(F)cc2)oc2ccccc12	n	n	n	n	n	n	x
O=C(OCc1cc(=O)n2ccsc2n1)c1ccccc1NCCO	74	n	n	n	n	n	n
O=C(CSc1nc2nn(-c3ccccc3)c(=O)c-2c2n1CCCCC2)c1ccc(O)c(O)c1	71	n	29	85	n	n	86
COc1ccc(C=NNC(=O)c2nnn(-c3nonc3N)c2CN(C)C2CCCCC2)cc1	x	x	x	x	n	x	x
SMILES	pPAFAH inh	PAFAH1B2 inh	PAFAH1B3 FP inh	PAFAH2 inh	UCH37 DUB inh	GRIN3A LBD mod	pPAFAH confirm
Cc1ccc(S(=O)(=O)Oc2ccccc2C=NNC(=O)c2nn(C)cc2[N+](=O)[O-])cc1	x	x	x	x	n	x	x
COc1ccccc1C(C)=NNC(=S)NCc1ccccc1	x	x	x	x	n	x	x
CC(=O)Nc1ccc(C=NNc2ccc(S(=O)(=O)Nc3ccccc3C(=O)O)cc2[N+](=O)[O-])cc1	64	26	27	n	n	22	66
CCOc1cccc(C=NNC(=S)NCCN2CCOCC2)c1O	x	x	x	x	n	x	x
CC1Oc2cc3oc4c(O)c(O)ccc4c(=O)c3c(O)c2C1(C)C (centres undefined)	75	n	n	32	n	20	83
Oc1c(Br)cc(/C=N/NC(=S)NCc2ccco2)cc1Br	41	n	n	n	x	n	57
COc1cccc(NC(=O)Nc2cc(C(=O)NCC3CCCO3)ccc2N2CC3CC(C2)c2cccc(=O)n2C3)c1 (centres undefined)	62	n	n	n	n	n	61
Nc1ccc(N2CCN(C(=O)c3ccco3)CC2)cc1	37	n	n	n	n	n	n
C=C1c2cccc(O)c2C(=O)C2C(=O)[C@]3(O)C(=O)C(C(N)=O)C(=O)[C@@H](N(C)C)[C@@H]3[C@@H](O)[C@H]12 (some centres undefined)	92	33	45	52	n	n	n
O=C(c1ccc2nc(-c3ccco3)c(-c3ccco3)nc2c1)N1CCN(c2ncccn2)CC1	49	n	n	n	n	n	n
NC1=NC(=O)/C(=C/c2cc(Br)c(O)c(Br)c2)S1	48	n	34	n	n	n	42
COc1cc2cc3c(N)c(C(=O)Nc4sc(C)c(C)c4C#N)sc3nc2cc1OC	52	n	n	n	n	19	n
COc1ccc(-n2c(C)cc(/C=C3\SC(=O)NC3=O)c2C)cc1	40	n	n	n	n	n	n
CC(=O)[C@]1(O)Cc2c(O)c3c(c(O)c2[C@@H](O[C@H]2C[C@H](N)[C@H](O)[C@H](C)O2)C1)C(=O)c1ccccc1C3=O	59	x	x	x	n	n	69
O=C(Nc1ccc2nc(-c3ccco3)c(-c3ccco3)nc2c1)N1CCN(c2ccccn2)CC1	37	n	n	n	n	n	28

Bioassay records deposited in PubChem BioAssay by several laboratories.
